Assay results published in ChEMBL document CHEMBL1137764, “Design, synthesis, antibacterial activity and physicochemical parameters of novel N-4-piperazinyl derivatives of norfloxacin” (Bioorg Med Chem, 2009).
Converted amounts (≈) assume the structure as drawn. Each block holds one compound with its values, some of them ahead of it.

Key:
Escherichia coli [1] = experiment: Antimicrobial activity against Escherichia coli after 24 hrs by agar diffusion technique; assay type: functional; conditions: for MIC: Escherichia coli, 24 h
Method in brief: (§1)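 Agar cup diffusion on Mueller-Hinton agar seeded from 10⁶ CFU/mL suspensions, with 10 mm cups in a 3–4 mm layer. Compounds were in DMF (10 mg/mL stock) at several concentrations. Plates were incubated at 37 °C and zones measured after 24 h. MIC was taken as the intercept of the plot of log concentration against inhibition zone diameter.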

Staphylococcus aureus [2] = experiment: Antimicrobial activity against Staphylococcus aureus at 16 ug/ml after 24 hrs by agar diffusion technique; assay type: functional; conditions: read-out: DIZ
Method in brief: (§2)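 Strains came from a university microbiology department. Inocula were 10⁶ CFU/mL. Mueller-Hinton agar was seeded with culture, poured 3–4 mm thick, and 10 mm cups were bored. Compounds were dissolved in DMF (10 mg/mL stock), diluted, and the solution was placed in the cups. Plates were incubated at 37 °C overnight. Inhibition zone diameter (mm) was read at 24 h.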

Staphylococcus aureus [3] = experiment: Antimicrobial activity against Staphylococcus aureus at 64 ug/ml after 24 hrs by agar diffusion technique; assay type: functional; conditions: read-out: DIZ; method in brief: as §2
Klebsiella pneumoniae [4] = experiment: Antimicrobial activity against Klebsiella pneumoniae at 64 ug/ml after 24 hrs by agar diffusion technique; assay type: functional; conditions: read-out: DIZ; method in brief: as §2
Escherichia coli [5] = experiment: Antimicrobial activity against Escherichia coli at 128 ug/ml after 24 hrs by agar diffusion technique; assay type: functional; conditions: read-out: DIZ; method in brief: as §2
Klebsiella pneumoniae [6] = experiment: Antimicrobial activity against Klebsiella pneumoniae at 512 ug/ml after 24 hrs by agar diffusion technique; assay type: functional; conditions: read-out: DIZ; method in brief: as §2
Klebsiella pneumoniae [7] = experiment: Antimicrobial activity against Klebsiella pneumoniae after 24 hrs by agar diffusion technique; assay type: functional; conditions: for MIC: Klebsiella pneumoniae, 24 h; method in brief: as §1
Pseudomonas aeruginosa [8] = experiment: Antimicrobial activity against Pseudomonas aeruginosa at 16 ug/ml after 24 hrs by agar diffusion technique; assay type: functional; conditions: read-out: DIZ; method in brief: as §2
Staphylococcus aureus [9] = experiment: Antimicrobial activity against Staphylococcus aureus at 512 ug/ml after 24 hrs by agar diffusion technique; assay type: functional; conditions: read-out: DIZ; method in brief: as §2
Pseudomonas aeruginosa [10] = experiment: Antimicrobial activity against Pseudomonas aeruginosa at 4 ug/ml after 24 hrs by agar diffusion technique; assay type: functional; conditions: read-out: DIZ; method in brief: as §2
[11] = Octanol-phosphate buffer partition coefficient, log D at pH 7.4 by spectrophotometry; assay type: physicochemical
Method in brief: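 Shake-flask method. A 0.2 mg/mL stock was diluted into pH 7.4 phosphate buffer and mixed with an equal volume of n-octanol, phases mutually presaturated and protected from light. Samples were vortexed 3 min, then shaken 5 h at 25 °C. Both phases were assayed by UV at 270–280 nm. D is the molar concentration ratio, octanol to aqueous.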

Escherichia coli [12] = experiment: Antimicrobial activity against Escherichia coli at 64 ug/ml after 24 hrs by agar diffusion technique; assay type: functional; conditions: read-out: DIZ; method in brief: as §2
Pseudomonas aeruginosa [13] = experiment: Antimicrobial activity against Pseudomonas aeruginosa at 128 ug/ml after 24 hrs by agar diffusion technique; assay type: functional; conditions: read-out: DIZ; method in brief: as §2
Klebsiella pneumoniae [14] = experiment: Antimicrobial activity against Klebsiella pneumoniae at 16 ug/ml after 24 hrs by agar diffusion technique; assay type: functional; conditions: read-out: DIZ; method in brief: as §2
Klebsiella pneumoniae [15] = experiment: Antimicrobial activity against Klebsiella pneumoniae at 4 ug/ml after 24 hrs by agar diffusion technique; assay type: functional; conditions: read-out: DIZ; method in brief: as §2
Pseudomonas aeruginosa [16] = experiment: Antimicrobial activity against Pseudomonas aeruginosa after 24 hrs by agar diffusion technique; assay type: functional; conditions: for MIC: Pseudomonas aeruginosa, 24 h; method in brief: as §1
Escherichia coli [17] = experiment: Antimicrobial activity against Escherichia coli at 16 ug/ml after 24 hrs by agar diffusion technique; assay type: functional; conditions: read-out: DIZ; method in brief: as §2
Pseudomonas aeruginosa [18] = experiment: Antimicrobial activity against Pseudomonas aeruginosa at 64 ug/ml after 24 hrs by agar diffusion technique; assay type: functional; conditions: read-out: DIZ; method in brief: as §2
Klebsiella pneumoniae [19] = experiment: Antimicrobial activity against Klebsiella pneumoniae at 128 ug/ml after 24 hrs by agar diffusion technique; assay type: functional; conditions: read-out: DIZ; method in brief: as §2
Escherichia coli [20] = experiment: Antimicrobial activity against Escherichia coli at 512 ug/ml after 24 hrs by agar diffusion technique; assay type: functional; conditions: read-out: DIZ; method in brief: as §2
Staphylococcus aureus [21] = experiment: Antimicrobial activity against Staphylococcus aureus after 24 hrs by agar diffusion technique; assay type: functional; conditions: for MIC: Staphylococcus aureus, 24 h; method in brief: as §1
Pseudomonas aeruginosa [22] = experiment: Antimicrobial activity against Pseudomonas aeruginosa at 512 ug/ml after 24 hrs by agar diffusion technique; assay type: functional; conditions: read-out: DIZ; method in brief: as §2
Staphylococcus aureus [23] = experiment: Antimicrobial activity against Staphylococcus aureus at 128 ug/ml after 24 hrs by agar diffusion technique; assay type: functional; conditions: read-out: DIZ; method in brief: as §2
Escherichia coli [24] = experiment: Antimicrobial activity against Escherichia coli at 4 ug/ml after 24 hrs by agar diffusion technique; assay type: functional; conditions: read-out: DIZ; method in brief: as §2
Staphylococcus aureus [25] = experiment: Antimicrobial activity against Staphylococcus aureus at 4 ug/ml after 24 hrs by agar diffusion technique; assay type: functional; conditions: read-out: DIZ; method in brief: as §2

MIC (Escherichia coli [1]): < 1 µg/mL | MIC (Klebsiella pneumoniae [7]): 8 µg/mL (≈ 18.6 µM) | logD [11]: -0.85 | MIC (Pseudomonas aeruginosa [16]): 9 µg/mL (≈ 21 µM) | MIC (Staphylococcus aureus [21]): 10 µg/mL (≈ 23.3 µM)
Structure (SMILES): CCn1cc(C(=O)O)c(=O)c2cc(F)c(N3CCN(CN4N=C(C)CC4=O)CC3)cc21
logMIC (Escherichia coli [1]): 0 | zone of inhibition at 16 µg/mL (Staphylococcus aureus [2]): 0 mm | zone of inhibition at 64 µg/mL (Staphylococcus aureus [3]): 7 mm | zone of inhibition at 64 µg/mL (Klebsiella pneumoniae [4]): 3 mm | zone of inhibition at 128 µg/mL (Escherichia coli [5]): 10 mm | zone of inhibition at 512 µg/mL (Klebsiella pneumoniae [6]): 11 mm | logMIC (Klebsiella pneumoniae [7]): 0.9 | zone of inhibition at 16 µg/mL (Pseudomonas aeruginosa [8]): 3 mm | zone of inhibition at 512 µg/mL (Staphylococcus aureus [9]): 3 mm | zone of inhibition at 4 µg/mL (Pseudomonas aeruginosa [10]): 0 mm | zone of inhibition at 64 µg/mL (Escherichia coli [12]): 10 mm | zone of inhibition at 128 µg/mL (Pseudomonas aeruginosa [13]): 7 mm | zone of inhibition at 16 µg/mL (Klebsiella pneumoniae [14]): 2 mm | zone of inhibition at 4 µg/mL (Klebsiella pneumoniae [15]): 0 mm | logMIC (Pseudomonas aeruginosa [16]): 0.95 | zone of inhibition at 16 µg/mL (Escherichia coli [17]): 8 mm | zone of inhibition at 64 µg/mL (Pseudomonas aeruginosa [18]): 3 mm | zone of inhibition at 128 µg/mL (Klebsiella pneumoniae [19]): 6 mm | zone of inhibition at 512 µg/mL (Escherichia coli [20]): 10 mm | logMIC (Staphylococcus aureus [21]): 1 | zone of inhibition at 512 µg/mL (Pseudomonas aeruginosa [22]): 18 mm | zone of inhibition at 128 µg/mL (Staphylococcus aureus [23]): 3 mm | zone of inhibition at 4 µg/mL (Escherichia coli [24]): 8 mm | zone of inhibition at 4 µg/mL (Staphylococcus aureus [25]): 0 mm

MIC (Escherichia coli [1]): 11 µg/mL (≈ 31.7 µM) | MIC (Klebsiella pneumoniae [7]): 128 µg/mL (≈ 369 µM) | logD [11]: 0.087 | MIC (Pseudomonas aeruginosa [16]): 6 µg/mL (≈ 17.3 µM) | MIC (Staphylococcus aureus [21]): < 1 µg/mL
Structure (SMILES): CCn1cc(C(=O)O)c(=O)c2cc(F)c(N3CCN(C=O)CC3)cc21 [4-N-FORMYL-1-PIPERAZINYL-NORFLOXACIN]
logMIC (Escherichia coli [1]): 1.04 | zone of inhibition at 16 µg/mL (Staphylococcus aureus [2]): 8 mm | zone of inhibition at 64 µg/mL (Staphylococcus aureus [3]): 8 mm | zone of inhibition at 64 µg/mL (Klebsiella pneumoniae [4]): 0 mm | zone of inhibition at 128 µg/mL (Escherichia coli [5]): 4 mm | zone of inhibition at 512 µg/mL (Klebsiella pneumoniae [6]): 8 mm | logMIC (Klebsiella pneumoniae [7]): 2.11 | zone of inhibition at 16 µg/mL (Pseudomonas aeruginosa [8]): 2 mm | zone of inhibition at 512 µg/mL (Staphylococcus aureus [9]): 12 mm | zone of inhibition at 4 µg/mL (Pseudomonas aeruginosa [10]): 0 mm | zone of inhibition at 64 µg/mL (Escherichia coli [12]): 2 mm | zone of inhibition at 128 µg/mL (Pseudomonas aeruginosa [13]): 13 mm | zone of inhibition at 16 µg/mL (Klebsiella pneumoniae [14]): 0 mm | zone of inhibition at 4 µg/mL (Klebsiella pneumoniae [15]): 0 mm | logMIC (Pseudomonas aeruginosa [16]): 0.78 | zone of inhibition at 16 µg/mL (Escherichia coli [17]): 2 mm | zone of inhibition at 64 µg/mL (Pseudomonas aeruginosa [18]): 7 mm | zone of inhibition at 128 µg/mL (Klebsiella pneumoniae [19]): 0 mm | zone of inhibition at 512 µg/mL (Escherichia coli [20]): 13 mm | logMIC (Staphylococcus aureus [21]): 0 | zone of inhibition at 512 µg/mL (Pseudomonas aeruginosa [22]): 13 mm | zone of inhibition at 128 µg/mL (Staphylococcus aureus [23]): 15 mm | zone of inhibition at 4 µg/mL (Escherichia coli [24]): 2 mm | zone of inhibition at 4 µg/mL (Staphylococcus aureus [25]): 7 mm

Structure (SMILES): CCn1cc(C(=O)O)c(=O)c2cc(F)c(N3CCNCC3)cc21 [NORFLOXACIN]
logMIC (Escherichia coli [1]): 1.45 | MIC (Escherichia coli [1]): 14 µg/mL (≈ 43.8 µM) | zone of inhibition at 16 µg/mL (Staphylococcus aureus [2]): 0 mm | zone of inhibition at 64 µg/mL (Staphylococcus aureus [3]): 0 mm | zone of inhibition at 64 µg/mL (Klebsiella pneumoniae [4]): 5 mm | zone of inhibition at 128 µg/mL (Escherichia coli [5]): 6 mm | zone of inhibition at 512 µg/mL (Klebsiella pneumoniae [6]): 12 mm | logMIC (Klebsiella pneumoniae [7]): 0 | MIC (Klebsiella pneumoniae [7]): 8 µg/mL (≈ 25.1 µM) | zone of inhibition at 16 µg/mL (Pseudomonas aeruginosa [8]): 2 mm | zone of inhibition at 512 µg/mL (Staphylococcus aureus [9]): 20 mm | zone of inhibition at 4 µg/mL (Pseudomonas aeruginosa [10]): 0 mm | logD [11]: -0.41 | zone of inhibition at 64 µg/mL (Escherichia coli [12]): 4 mm | zone of inhibition at 128 µg/mL (Pseudomonas aeruginosa [13]): 15 mm | zone of inhibition at 16 µg/mL (Klebsiella pneumoniae [14]): 0 mm | zone of inhibition at 4 µg/mL (Klebsiella pneumoniae [15]): 0 mm | logMIC (Pseudomonas aeruginosa [16]): 0.95 | MIC (Pseudomonas aeruginosa [16]): 9 µg/mL (≈ 28.2 µM) | zone of inhibition at 16 µg/mL (Escherichia coli [17]): 0 mm | zone of inhibition at 64 µg/mL (Pseudomonas aeruginosa [18]): 5 mm | zone of inhibition at 128 µg/mL (Klebsiella pneumoniae [19]): 8 mm | zone of inhibition at 512 µg/mL (Escherichia coli [20]): 19 mm | logMIC (Staphylococcus aureus [21]): 1.81 | MIC (Staphylococcus aureus [21]): 64 µg/mL (≈ 200 µM) | zone of inhibition at 512 µg/mL (Pseudomonas aeruginosa [22]): 20 mm | zone of inhibition at 128 µg/mL (Staphylococcus aureus [23]): 3 mm | zone of inhibition at 4 µg/mL (Escherichia coli [24]): 0 mm | zone of inhibition at 4 µg/mL (Staphylococcus aureus [25]): 0 mm
